Columns and labels:
[1] = target: T1, Estrogen receptor (Homo sapiens) (UniProt P03372); experiment: Transcriptional activation in MCF-7-2a cells expressing estrogen receptor alpha at 10e-6 M; assay type: functional, cell-based
T1 sequence (whole entry): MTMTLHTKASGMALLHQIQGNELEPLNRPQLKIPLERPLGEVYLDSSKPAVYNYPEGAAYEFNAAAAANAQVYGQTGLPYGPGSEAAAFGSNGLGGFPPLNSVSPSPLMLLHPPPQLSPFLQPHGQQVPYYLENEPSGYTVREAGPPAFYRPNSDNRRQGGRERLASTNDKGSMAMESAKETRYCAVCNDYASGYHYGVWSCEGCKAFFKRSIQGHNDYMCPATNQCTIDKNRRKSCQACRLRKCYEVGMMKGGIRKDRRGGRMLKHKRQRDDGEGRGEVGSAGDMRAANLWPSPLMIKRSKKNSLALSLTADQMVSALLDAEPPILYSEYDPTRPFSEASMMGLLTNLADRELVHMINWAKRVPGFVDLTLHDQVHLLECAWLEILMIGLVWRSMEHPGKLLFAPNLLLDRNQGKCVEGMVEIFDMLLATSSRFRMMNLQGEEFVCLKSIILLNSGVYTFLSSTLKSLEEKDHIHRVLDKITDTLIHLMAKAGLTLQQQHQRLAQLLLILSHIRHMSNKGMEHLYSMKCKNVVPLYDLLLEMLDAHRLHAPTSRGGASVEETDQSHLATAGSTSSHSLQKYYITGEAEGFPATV
Outline: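 MCF-7-2a cells were precultured one week in DMEM with L-glutamine, antibiotics and dextran/charcoal-treated BCS (50 mL/L), then seeded in six-well plates. After 24 h compounds were added (10^-5 to 10^-10 M final) and cells incubated 50 h, then lysed 20 min at room temperature. Luciferase luminescence (RLU) was read for 10 s and normalized to Bradford protein.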

[2] = target: Estrogen receptor (Bos taurus) (UniProt Q9XSB5+P49884); experiment: Displacement of 17-beta-[3H]-estradiol from estrogen receptor relative to 17-beta-estradiol; assay type: protein assay
Outline: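 Competitive binding with calf uterine cytosol as receptor source and 17β-[3H]estradiol (0.723 pmol per tube) as tracer. Compounds were dissolved in ethanol, diluted in TRIS buffer to six to eight concentrations and incubated overnight at 4 °C. Free ligand was removed with dextran-charcoal (90 min, 4 °C), then supernatant was scintillation counted. Nonspecific binding was set with 2 nmol estradiol. RBA = ratio of 50%-inhibiting concentrations (estradiol/sample) × 100%.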

Row | SMILES | Activation [1] [%] | RBA [2] [%]
1 | Oc1ccc(-c2[nH]cnc2-c2c(Cl)cc(O)cc2Cl)c(Cl)c1 | 27 | 0.1
2 | N[C@H](c1ccc(O)cc1Cl)[C@@H](N)c1c(Cl)cc(O)cc1Cl | 98 | 1.5
3 | Oc1ccc([C@H]2NCCN[C@H]2c2c(Cl)cc(O)cc2Cl)c(Cl)c1 | 20 | < 0.02
4 | COc1ccc([C@@H](N)[C@@H](N)c2c(Cl)cc(OC)cc2Cl)c(Cl)c1 | 0 | 0

More lines, now with the values ahead:

Row | Activation [1] [%] | RBA [2] [%] | SMILES
5 | 6 | 0 | COc1ccc(-c2[nH]cnc2-c2c(Cl)cc(OC)cc2Cl)c(Cl)c1
6 | 6 | 0 | COc1ccc([C@H]2N=CN[C@H]2c2c(Cl)cc(OC)cc2Cl)c(Cl)c1
7 | 3 | 0 | COc1ccc([C@H]2NCCN[C@H]2c2c(Cl)cc(OC)cc2Cl)c(Cl)c1
